ChEMBL document CHEMBL1629615, “Intrapulmonary pharmacokinetics and pharmacodynamics of posaconazole at steady state in healthy subjects” (Antimicrob Agents Chemother, 2009)

Assays:
[1] = Drug level in healthy human alveolar cell at 400 mg, po every 12 hrs for 7 days measured after 5 hrs of last dose; type: ADME, organism-based, Pneumocyte; settings: alveolar cells, read-out: Drug uptake
Method in brief: (§1)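 Healthy adults got 400 mg oral suspension (40 mg/ml) 10 min after a high-fat meal every 12 h, for 14 doses over 8 days. Each subject had one bronchoscopy with BAL under topical lidocaine, no sedation, at 3, 5, 8, 12 or 24 h after the last dose. BAL fluid was spun at 400 x g for 5 min at 4°C. Supernatant and cell pellet were frozen at –70°C and assayed by LC-MS/MS against a plasma calibration curve. ELF volume was derived from urea.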

[2] = Ratio of Cmax in healthy human plasma at 400 mg, po every 12 hrs for 7 days to MIC90 for Aspergillus spp.; type: functional
[3] = Ratio of Cmax in healthy human lung epithelial lining fluid at 400 mg, po every 12 hrs for 7 days to MIC90 for Aspergillus spp.; type: functional
[4] = Drug level in healthy human alveolar cell at 400 mg, po every 12 hrs for 7 days measured after 8 hrs of last dose; type: ADME, organism-based, Pneumocyte; settings: alveolar cells, read-out: Drug uptake; method in brief: as §1
[5] = Drug level in healthy human lung epithelial lining fluid at 400 mg, po every 12 hrs for 7 days measured after 12 hrs of last dose; type: ADME, organism-based; settings: read-out: Drug uptake; method in brief: as §1
[6] = T>MIC90 in healthy human alveolar cell at 400 mg, po every 12 hrs for 7 days; type: functional, Pneumocyte
[7] = Drug level in healthy human plasma at 400 mg, po every 12 hrs for 7 days measured after 8 hrs of last dose; type: ADME, organism-based; settings: read-out: Drug uptake
Method in brief: (§2)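 Same dosing: 400 mg oral suspension after a high-fat meal every 12 h, 14 doses. Blood went into EDTA tubes at 0, 3, 5, 8, 12 and 24 h after the final dose and was spun at 1,300 x g for 10 min at 4°C. Plasma was frozen and assayed by validated LC-MS/MS, LLOQ 1.00 ng/ml, calibration 1.00 to 4,000 ng/ml.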

[8] = Cmax in healthy human plasma at 400 mg, po every 12 hrs for 7 days; type: ADME, organism-based; parameters: dose 400 mg, route oral
Method in brief: (§3)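 Noncompartmental analysis of day-8 concentration-time data after 14 oral 400 mg doses every 12 h. Plasma parameters came from each subject's profile. ELF and alveolar cell values came from mean concentrations at each BAL time (3 to 24 h). AUC0-12 was calculated by the linear trapezoidal method.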

[9] = T>MIC90 in healthy human lung epithelial lining fluid at 400 mg, po every 12 hrs for 7 days; type: functional
[10] = Tmax in healthy human plasma at 400 mg, po every 12 hrs for 7 days; type: ADME, organism-based; method in brief: as §3
[11] = Ratio of Drug level in healthy human alveolar cell to drug level in healthy human plasma at 400 mg, po every 12 hrs for 7 days measured after 5 hrs of last dose; type: ADME, organism-based, Pneumocyte; settings: alveolar cells / plasma
[12] = Drug level in healthy human lung epithelial lining fluid at 400 mg, po every 12 hrs for 7 days measured after 8 hrs of last dose; type: ADME, organism-based; settings: read-out: Drug uptake; method in brief: as §1
[13] = Ratio of Drug level in healthy human lung epithelial lining fluid to drug level in healthy human plasma at 400 mg, po every 12 hrs for 7 days measured after 24 hrs of last dose; type: ADME, organism-based
[14] = Ratio of Cmax in healthy human alveolar cell at 400 mg, po every 12 hrs for 7 days to MIC90 for Aspergillus spp.; type: functional, Pneumocyte
[15] = Drug level in healthy human plasma at 400 mg, po every 12 hrs for 7 days measured after 24 hrs of last dose; type: ADME, organism-based; settings: read-out: Drug uptake; method in brief: as §2
[16] = AUC (0 to 12 hrs) in healthy human alveolar cell at 400 mg, po every 12 hrs for 7 days; type: ADME, organism-based, Pneumocyte; parameters: time < 12 hr, dose 400 mg, route oral; settings: alveolar cells; method in brief: as §3
[17] = Cmax in healthy human alveolar cell at 400 mg, po every 12 hrs for 7 days; type: ADME, organism-based, Lung, Pneumocyte; parameters: dose 400 mg, route oral; settings: alveolar cells; method in brief: as §3
[18] = tested on: Homo sapiens; assay: Toxicity in healthy human assessed as urine analysis at 400 mg, po every 12 hrs for 7 days; type: organism-based; settings: in vivo
Method in brief: (§4)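 Safety in healthy adults (21 to 55 y) given 400 mg orally every 12 h with a high-fat meal for 14 doses. Screening blood chemistry, hematology, urinalysis and ECG (corrected QT) were repeated on day 8.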

[19] = Drug level in healthy human alveolar cell at 400 mg, po every 12 hrs for 7 days measured after 3 hrs of last dose; type: ADME, organism-based, Pneumocyte; settings: alveolar cells, read-out: Drug uptake; method in brief: as §1
[20] = Ratio of Drug level in healthy human alveolar cell to drug level in healthy human plasma at 400 mg, po every 12 hrs for 7 days measured after 3 hrs of last dose; type: ADME, organism-based, Pneumocyte; settings: alveolar cells / plasma
[21] = Tmax in healthy human lung epithelial lining fluid at 400 mg, po every 12 hrs for 7 days; type: ADME, organism-based; method in brief: as §3
[22] = Protein binding in human; type: ADME, organism-based; settings: in vivo, read-out: PB
[23] = AUC (0 to 12 hrs) in healthy human plasma at 400 mg, po every 12 hrs for 7 days; type: ADME, organism-based; parameters: dose 400 mg, time < 12 hr, route oral; method in brief: as §3
[24] = Cmax in healthy human lung epithelial lining fluid at 400 mg, po every 12 hrs for 7 days; type: ADME, organism-based; parameters: dose 400 mg, route oral; method in brief: as §3
[25] = Ratio of Drug level in healthy human alveolar cell to drug level in healthy human plasma at 400 mg, po every 12 hrs for 7 days measured after 8 hrs of last dose; type: ADME, organism-based, Pneumocyte; settings: alveolar cells / plasma
[26] = Drug level in healthy human lung epithelial lining fluid at 400 mg, po every 12 hrs for 7 days measured after 3 hrs of last dose; type: ADME, organism-based; settings: read-out: Drug uptake; method in brief: as §1
[27] = Drug level in healthy human plasma at 400 mg, po every 12 hrs for 7 days measured after 3 hrs of last dose; type: ADME, organism-based; settings: read-out: Drug uptake; method in brief: as §2
[28] = Ratio of Drug level in healthy human alveolar cell to drug level in healthy human plasma at 400 mg, po every 12 hrs for 7 days measured after 24 hrs of last dose; type: ADME, organism-based, Pneumocyte; settings: alveolar cells / plasma
[29] = Ratio of Drug level in healthy human alveolar cell to drug level in healthy human plasma at 400 mg, po every 12 hrs for 7 days measured after 12 hrs of last dose; type: ADME, organism-based, Pneumocyte; settings: alveolar cells / plasma
[30] = Ratio of AUC (0 to 24 hrs) in healthy human plasma at 400 mg, po every 12 hrs for 7 days to MIC90 for Aspergillus spp.; type: functional
[31] = Tmax in healthy human alveolar cell at 400 mg, po every 12 hrs for 7 days; type: ADME, organism-based, Pneumocyte; settings: alveolar cells; method in brief: as §3
[32] = tested on: Homo sapiens; assay: Toxicity in healthy human assessed as vital adverse effects at 400 mg, po every 12 hrs for 7 days; type: organism-based; settings: in vivo; method in brief: as §4
[33] = Ratio of Drug level in healthy human lung epithelial lining fluid to drug level in healthy human plasma at 400 mg, po every 12 hrs for 7 days measured after 3 hrs of last dose; type: ADME, organism-based
[34] = Drug level in healthy human alveolar cell at 400 mg, po every 12 hrs for 7 days measured after 12 hrs of last dose; type: ADME, organism-based, Pneumocyte; settings: alveolar cells, read-out: Drug uptake; method in brief: as §1
[35] = Drug level in healthy human lung epithelial lining fluid at 400 mg, po every 12 hrs for 7 days measured after 24 hrs of last dose; type: ADME, organism-based; settings: read-out: Drug uptake; method in brief: as §1
[36] = tested on: Plasma; assay: T>MIC90 in healthy human plasma at 400 mg, po every 12 hrs for 7 days; type: functional
[37] = Drug level in healthy human plasma at 400 mg, po every 12 hrs for 7 days measured after 12 hrs of last dose; type: ADME, organism-based; settings: read-out: Drug uptake; method in brief: as §2
[38] = Ratio of AUC (0 to 24 hrs) in healthy human alveolar cell at 400 mg, po every 12 hrs for 7 days to MIC90 for Aspergillus spp.; type: functional, Pneumocyte
[39] = Drug level in healthy human plasma at 400 mg, po every 12 hrs for 7 days measured after 5 hrs of last dose; type: ADME, organism-based; settings: read-out: Drug uptake; method in brief: as §2
[40] = Ratio of Drug level in healthy human lung epithelial lining fluid to drug level in healthy human plasma at 400 mg, po every 12 hrs for 7 days measured after 8 hrs of last dose; type: ADME, organism-based
[41] = Half life in human; type: ADME, organism-based; settings: in vivo
[42] = tested on: Homo sapiens; assay: Toxicity in healthy human plasma assessed as blood chemistry analysis at 400 mg, po every 12 hrs for 7 days; type: organism-based; settings: in vivo; method in brief: as §4
[43] = Ratio of Drug level in healthy human lung epithelial lining fluid to drug level in healthy human plasma at 400 mg, po every 12 hrs for 7 days measured after 5 hrs of last dose; type: ADME, organism-based
[44] = tested on: Homo sapiens; assay: Toxicity in healthy human plasma assessed as hematological analysis at 400 mg, po every 12 hrs for 7 days; type: organism-based; settings: in vivo; method in brief: as §4
[45] = Drug level in healthy human alveolar cell at 400 mg, po every 12 hrs for 7 days measured after 24 hrs of last dose; type: ADME, organism-based, Pneumocyte; settings: alveolar cells, read-out: Drug uptake; method in brief: as §1
[46] = Ratio of Drug level in healthy human lung epithelial lining fluid to drug level in healthy human plasma at 400 mg, po every 12 hrs for 7 days measured after 12 hrs of last dose; type: ADME, organism-based
[47] = Drug level in healthy human lung epithelial lining fluid at 400 mg, po every 12 hrs for 7 days measured after 5 hrs of last dose; type: ADME, organism-based; settings: read-out: Drug uptake; method in brief: as §1
[48] = tested on: Homo sapiens; assay: Cardiotoxicity in healthy human assessed as corrected QT intervals at 400 mg, po every 12 hrs for 8 days; settings: in vivo
[49] = Ratio of AUC (0 to 24 hrs) in healthy human lung epithelial lining fluid at 400 mg, po every 12 hrs for 7 days to MIC90 for Aspergillus spp.; type: functional
[50] = AUC (0 to 12 hrs) in healthy human lung epithelial lining fluid at 400 mg, po every 12 hrs for 7 days; type: ADME, organism-based; parameters: time < 12 hr, dose 400 mg, route oral; method in brief: as §3

CC[C@@H]([C@H](C)O)n1ncn(-c2ccc(N3CCN(c4ccc(OC[C@@H]5CO[C@@](Cn6cncn6)(c6ccc(F)cc6F)C5)cc4)CC3)cc2)c1=O [POSACONAZOLE]
concentration at 5 h [1]: 87700 ng/mL
Ratio [2]: 4.15
Ratio [3]: 3.72
concentration at 8 h [4]: 60900 ng/mL
concentration at 12 h [5]: 1020 ng/mL
T>MIC90 [6]: 24 h
concentration at 8 h [7]: 1730 ng/mL
Cmax [8]: 2080 ng/mL
T>MIC90 [9]: 24 h
Tmax [10]: 3.6 h
Kp at 5 h [11]: 44.3
concentration at 8 h [12]: 1690 ng/mL
Kp at 24 h [13]: 0.92
Ratio [14]: 175
concentration at 24 h [15]: 1280 ng/mL
AUC at 12 h [16]: 715000 ng·h/mL
Cmax [17]: 87700 ng/mL
Activity [18]: Non-toxic
concentration at 3 h [19]: 46200 ng/mL
Kp at 3 h [20]: 34.5
Tmax [21]: 5 h
fraction unbound [22]: < 0.02
AUC at 12 h [23]: 21900 ng·h/mL
Cmax [24]: 1860 ng/mL
Kp at 8 h [25]: 32.5
concentration at 3 h [26]: 1660 ng/mL
concentration at 3 h [27]: 1930 ng/mL
Kp at 24 h [28]: 34.9
Kp at 12 h [29]: 27.3
Ratio [30]: 87.6
Tmax [31]: 5 h
Activity [32]: Non-toxic
Kp at 3 h [33]: 1.08
concentration at 12 h [34]: 49000 ng/mL
concentration at 24 h [35]: 1800 ng/mL
T>MIC90 [36]: 22.3 h
concentration at 12 h [37]: 1620 ng/mL
Ratio [38]: 2860
concentration at 5 h [39]: 1930 ng/mL
Kp at 8 h [40]: 0.95
half-life [41]: 35 h
Activity [42]: Non-toxic
Kp at 5 h [43]: 0.75
Activity [44]: Non-toxic
concentration at 24 h [45]: 60700 ng/mL
Kp at 12 h [46]: 0.59
concentration at 5 h [47]: 1860 ng/mL
Activity [48]: Non-toxic
Ratio [49]: 73.2
AUC at 12 h [50]: 18300 ng·h/mL
